SMILES strings stand for the structures. Calls of active or inactive are those of the source. Cut-off read from the data, not from the text of the source, unless noted: active = inhibition above about 30%; inactive = the rest.

The nature of assay [1]: Her2 expression decrease, cell viability multiplex – SKBR3 breast tumor cells, AlphaScreen, ATP viability, primary screen (AID 461;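 active = Her2 level under about 52% in both replicate screens, with viability over 70% of control, limit read from the data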;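 for Her2 level: lower value means less Her2 protein in the cells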;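 for viability: percent of carrier control wells set as 100% viability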). The conditions noted are these: SKBR3 Her2 protein level, 18-24 h, measured here: SKBR3 viability, ATP luminescence, at 10 µM.
Assay [2] concerns the target Receptor tyrosine-protein kinase erbB-2 (Homo sapiens) (UniProt P04626). The assay is described as above. The settings on record: 18-24 h, at 10 µM, stronger effect = lower value.
Assay [3] is described as follows: reduced viability of SK-BR-3 breast cancer cells – cell-based, 24 h, human, pilot screen (AID 572;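 active = viability at or below 10% of carrier control in both of two separate runs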;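 note: compound exposure lasted between 18 and 24 h rather than exactly 24 h; 100% = carrier-treated control wells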). The conditions noted are these: SK-BR-3 viability, CellTiter-Glo luminescence, at 10 µM, stronger effect = lower value. (Cellular ATP, detected with luciferase, serves as a proxy for viable cell number.)
Assay [4] is described as follows: HUVEC growth inhibition – cell-based, human, primary screen (AID 575;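 active = viability at or below 30% in both replicate assays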;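 note: 100% = median of untreated cell wells with 0.1% DMSO on each plate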). The settings on record: HUVEC proliferation, CellTiter-Glo luminescence, 72 h; at 10 µM; stronger effect = lower value. The essentials: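 material = primary HUVEC, no more than 12 passages | input = 1250 cells per well | controls = vehicle and MePR control wells | measured by = CTG luminescence | times = 72 h compound incubation | format = collagen-coated 384-well format | read-out = % viability vs DMSO wells | doses = single 10 µM dose, 0.1% DMSO, from 5x medium stock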

Assay [5] in a line: H69AR cell proliferation blockers – human, duplicate replicates, primary screen (AID 580;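 active = viability at or under a set limit in both replicates, limit being median viability minus 3 SD, cut at about 48% in these data, passing the limit was not always enough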;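 note: 100% = mean luminescence of untreated wells and 0% = no signal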). The conditions noted are these: H69AR lung tumor cells viability, ATP luminescence, 72 h; at 10 µM; stronger effect = lower value.
Assay [6] is described as follows: MRP1 drug-resistance reversers in H69AR cells – cell-based, doxorubicin co-treatment, pilot screen (AID 601;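 active = viability loss from added drug above about 55%, and viability with drug at most 40%, in both replicates, limit read from the data, passing the limit was not always enough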). The conditions noted are these: CellTiter-Glo, 72 h, at 10 µM; for differential viability (reversal): stronger effect = higher value.
Assay [7] can be described thus: yeast transport mutant growth inhibition pilot in 384-well plates, post-Golgi transport modulator project (AID 636; in the data active = inhibition above about 31%). The conditions noted are these: absorbance 615 nm, about 18 h, stronger effect = higher value.
Assay [8] can be described thus: growth suppression of yeast trafficking mutant, preliminary HTS, modulators of trafficking downstream of Golgi apparatus project, 1536-format plate, OD 615 nm (AID 637). The settings on record: yeast transport mutant growth, absorbance 615 nm, 18 h; stronger effect = higher value.
Setting [9] is: H69AR cells + 2 uM doxorubicin, measured here: viability with 2 uM doxorubicin, stronger effect = lower value.
Setting [10] is: H69AR cells, compound alone cytotoxicity.

Receptor tyrosine-protein kinase erbB-2 (Homo sapiens), sequence (P04626 whole entry, looked up): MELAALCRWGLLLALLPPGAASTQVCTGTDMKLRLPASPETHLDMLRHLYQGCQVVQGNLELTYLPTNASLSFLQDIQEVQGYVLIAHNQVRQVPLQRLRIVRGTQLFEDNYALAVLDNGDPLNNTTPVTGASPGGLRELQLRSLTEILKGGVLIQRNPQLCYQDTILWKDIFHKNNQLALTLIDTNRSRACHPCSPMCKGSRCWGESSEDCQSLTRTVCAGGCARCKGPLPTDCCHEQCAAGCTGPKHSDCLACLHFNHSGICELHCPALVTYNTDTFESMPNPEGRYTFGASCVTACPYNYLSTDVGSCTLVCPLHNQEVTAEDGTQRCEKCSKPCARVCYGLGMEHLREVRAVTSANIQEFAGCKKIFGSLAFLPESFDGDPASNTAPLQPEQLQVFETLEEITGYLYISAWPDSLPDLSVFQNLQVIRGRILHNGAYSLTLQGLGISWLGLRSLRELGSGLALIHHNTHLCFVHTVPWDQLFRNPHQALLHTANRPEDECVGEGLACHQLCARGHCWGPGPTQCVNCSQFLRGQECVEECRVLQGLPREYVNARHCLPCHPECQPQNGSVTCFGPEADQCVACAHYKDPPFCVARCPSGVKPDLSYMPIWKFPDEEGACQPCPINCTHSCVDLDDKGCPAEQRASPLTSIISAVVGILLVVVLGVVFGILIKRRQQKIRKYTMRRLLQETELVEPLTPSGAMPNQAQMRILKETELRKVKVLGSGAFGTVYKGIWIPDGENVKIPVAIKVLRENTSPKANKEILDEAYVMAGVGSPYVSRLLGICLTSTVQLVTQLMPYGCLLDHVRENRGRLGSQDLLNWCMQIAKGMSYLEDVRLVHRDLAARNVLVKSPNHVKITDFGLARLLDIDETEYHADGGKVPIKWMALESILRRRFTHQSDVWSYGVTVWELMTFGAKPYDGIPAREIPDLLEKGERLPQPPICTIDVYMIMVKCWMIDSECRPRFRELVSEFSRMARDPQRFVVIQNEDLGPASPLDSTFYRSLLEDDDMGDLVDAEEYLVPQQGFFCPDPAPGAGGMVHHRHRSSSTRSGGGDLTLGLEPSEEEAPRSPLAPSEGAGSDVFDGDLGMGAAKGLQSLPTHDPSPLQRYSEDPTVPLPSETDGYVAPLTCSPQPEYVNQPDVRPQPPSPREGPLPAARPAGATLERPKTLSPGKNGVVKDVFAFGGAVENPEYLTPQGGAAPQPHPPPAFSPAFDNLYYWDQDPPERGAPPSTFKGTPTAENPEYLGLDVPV

By viability is commonly meant a read-out of living cells in per cent, often relative to untreated cells. The inhibition is the change of the read-out against control, counted positive when it falls. For the compound `Cc1ccc2[nH]c(=O)c(C(c3nnnn3CCc3ccccc3)N3CCOCC3)cc2c1` (stereo not given), the viability is 86% in assay [1]; 86% (inactive) in assay [3]; 76.9% (inactive) in assay [4]; 100% (inactive) in assay [5]; 87.8% in assay [6] (setting [9]); 100% in assay [6] (setting [10]). In assay [2], the Her2 level is 87.5% (inactive). The differential viability (reversal) in assay [6] (H69AR cells + 2 uM doxorubicin) was 12.1% (inactive). Moreover, the inhibition is -5.95% (inactive) in assay [7] and -0.49% (inactive) in assay [8].

Regarding `CCOc1ccccc1Nc1nnc(SCC(=O)N2CCCC2)s1`, the viability in assay [1] is 104%; in assay [3], 104% (inactive); in assay [4] it was 103% (inactive); in assay [5], 101% (inactive); in assay [6] (setting [9]), 92.8%; in assay [6] (setting [10]), 101%. Further, the Her2 level in assay [2] was 91.5% (inactive). Further, the differential viability (reversal) in assay [6] (H69AR cells + 2 uM doxorubicin) was 7.78% (inactive). Besides, the inhibition in assay [7] is -3.12% (inactive); in assay [8] it was -0.95% (inactive).

As for `CCC(C)(C)NC(=O)CN(C(=O)c1snc(C(N)=O)c1N)c1ccc2c(c1)OCO2`, the viability is 104% in assay [1]; 104% (inactive) in assay [3]; 110% (inactive) in assay [4]; 110% (inactive) in assay [5]; 102% in assay [6] (setting [9]); 110% in assay [6] (setting [10]). For the same compound, the Her2 level in assay [2] is 94% (inactive). Further, in assay [6] (H69AR cells + 2 uM doxorubicin), the differential viability (reversal) was 7.68% (inactive). Further, the inhibition in assay [7] is -4.93% (inactive); in assay [8], -1.27% (inactive).

As for `O=c1c(-c2ccc(F)cc2)coc2c3c(ccc12)OCCO3`, the viability in assay [1] was 100%; in assay [3] it was 100% (inactive); in assay [4] it was 120% (inactive); in assay [5], 107% (inactive); in assay [6] (setting [9]), 86.7%; in assay [6] (setting [10]) it was 107%. The Her2 level in assay [2] was 78.5% (inactive). In addition, the differential viability (reversal) in assay [6] (H69AR cells + 2 uM doxorubicin) is 20% (inactive). Besides, the inhibition in assay [7] is 0.13% (inactive); in assay [8] it was -6.73% (inactive).

For the compound `O=C1CC(c2ccsc2)c2cc3c(cc2N1)OCCO3` (stereo not given), the viability was 103% in assay [1]; 103% (inactive) in assay [3]; 67.6% (inactive) in assay [4]; 26.9% (active) in assay [5]; 60.2% in assay [6] (setting [9]); 26.9% in assay [6] (setting [10]). Also, the Her2 level in assay [2] was 98.5% (inactive). The differential viability (reversal) in assay [6] (H69AR cells + 2 uM doxorubicin) is -33.3% (inactive). Moreover, the figures for the inhibition in assay [7] and in assay [8] were -2.93% (inactive) and -5.25% (inactive), respectively.

With `O=C1CSC(c2cn(-c3ccccc3)nc2-c2cccs2)N1CC1CCCO1` (stereo not given), the viability is 102% in assay [1]; 102% (inactive) in assay [3]; 71.9% (inactive) in assay [4]; 95.7% (inactive) in assay [5]; 96.4% in assay [6] (setting [9]); 95.7% in assay [6] (setting [10]). Also, the Her2 level in assay [2] was 90% (inactive). The differential viability (reversal) in assay [6] (H69AR cells + 2 uM doxorubicin) was -0.73% (inactive). Further, the values for the inhibition in assay [7] and in assay [8] were -2.11% (inactive) and 2.58% (inactive), respectively.

As to `CC1(C)CC(=O)C(C=Nc2ccncc2)=C(O)C1`, the viability in assay [1] is 96.5%; in assay [3] it was 96.5% (inactive); in assay [4] it was 92.2% (inactive); in assay [5], 106% (inactive); in assay [6] (setting [9]), 99.3%; in assay [6] (setting [10]), 106%. Further, the Her2 level in assay [2] is 93% (inactive). Further, the differential viability (reversal) in assay [6] (H69AR cells + 2 uM doxorubicin) was 7.13% (inactive). Further, the figures for the inhibition in assay [7] and in assay [8] were -4.19% (inactive) and -7.62% (inactive), respectively.

As for `CCn1c(SCC(=O)Nc2ccccc2F)nc2c(c1=O)SC(C)C2` (stereo not given), the viability was 116% in assay [1]; 116% (inactive) in assay [3]; 96.4% (inactive) in assay [4]; 95.3% (inactive) in assay [5]; 83.8% in assay [6] (setting [9]); 95.3% in assay [6] (setting [10]). In addition, in assay [2], the Her2 level was 86.5% (inactive). Besides, the differential viability (reversal) in assay [6] (H69AR cells + 2 uM doxorubicin) is 11.5% (inactive). For the same compound, the figures for the inhibition in assay [7] and in assay [8] were -6.03% (inactive) and 2.54% (inactive), respectively.

As for `C=CCn1c(SCc2ccc3nonc3c2)nnc1-c1cccs1`, the viability in assay [1] is 84%; in assay [3], 84% (inactive); in assay [4] it was 85.8% (inactive); in assay [5], 87.3% (inactive); in assay [6] (setting [9]), 84.7%; in assay [6] (setting [10]), 87.3%. Also, the Her2 level in assay [2] was 79.5% (inactive). In addition, the differential viability (reversal) in assay [6] (H69AR cells + 2 uM doxorubicin) was 2.61% (inactive). For the same compound, the inhibition in assay [7] is -5.47% (inactive); in assay [8], 0.98% (inactive).

For the compound `COc1ccccc1C(=O)Nc1nc2ccc(S(C)(=O)=O)cc2s1`, the viability in assay [1] was 89.5%; in assay [3], 89.5% (inactive); in assay [4] it was 93.5% (inactive); in assay [5] it was 79.5% (inactive); in assay [6] (setting [9]), 85.6%; in assay [6] (setting [10]), 79.5%. The Her2 level in assay [2] was 78% (inactive). Further, the differential viability (reversal) in assay [6] (H69AR cells + 2 uM doxorubicin) was -6.1% (inactive). Further, the results for the inhibition in assay [7] and in assay [8] were 0.64% (inactive) and -1% (inactive), respectively.

Consider `Cc1ccc(S(=O)(=O)NCCNC(=O)C2CCCNC2=O)cc1` (stereo not given), for which the viability is 93.5% in assay [1]; 93.5% (inactive) in assay [3]; 103% (inactive) in assay [4]; 105% (inactive) in assay [5]; 92.9% in assay [6] (setting [9]); 105% in assay [6] (setting [10]). Also, the Her2 level in assay [2] is 86.5% (inactive). For the same compound, the differential viability (reversal) in assay [6] (H69AR cells + 2 uM doxorubicin) is 12% (inactive). Besides, the inhibition was -4.67% (inactive) in assay [7] and 1.8% (inactive) in assay [8].

Take `CC(=O)c1ccc(NC(=O)c2cc(CC(C)C)on2)cc1`: the viability in assay [1] is 93%; in assay [3], 93% (inactive); in assay [4], 120% (inactive); in assay [5] it was 89.2% (inactive); in assay [6] (setting [9]), 91.1%; in assay [6] (setting [10]) it was 89.2%. Moreover, the Her2 level in assay [2] is 114% (inactive). In addition, the differential viability (reversal) in assay [6] (H69AR cells + 2 uM doxorubicin) was -1.95% (inactive). Also, the inhibition in assay [7] was 6.15% (inactive); in assay [8], -8.67% (inactive).

Regarding `Cn1c(=O)cc(OCC(=O)NCCCN2CCN(Cc3ccccc3)CC2)c2ccccc21`, the viability in assay [1] was 90.5%; in assay [3], 90.5% (inactive); in assay [4], 81.3% (inactive); in assay [5], 103% (inactive); in assay [6] (setting [9]), 84.8%; in assay [6] (setting [10]) it was 103%. Further, the Her2 level in assay [2] is 104% (inactive). For the same compound, the differential viability (reversal) in assay [6] (H69AR cells + 2 uM doxorubicin) is 17.9% (inactive). The inhibition is -0.93% (inactive) in assay [7] and -7.87% (inactive) in assay [8].

As to `CCOC(=O)CSc1nc2cc(C(=O)N3CCC(C(N)=O)CC3)ccc2c(=O)n1-c1ccccc1`, the viability in assay [1] is 98%; in assay [3], 98% (inactive); in assay [4] it was 76.5% (inactive); in assay [5], 100% (inactive); in assay [6] (setting [9]), 92.4%; in assay [6] (setting [10]) it was 100%. In addition, the Her2 level in assay [2] was 95% (inactive). Moreover, the differential viability (reversal) in assay [6] (H69AR cells + 2 uM doxorubicin) was 7.63% (inactive). Also, the figures for the inhibition in assay [7] and in assay [8] were -3.95% (inactive) and -4.17% (inactive), respectively.

For the compound `O=C(Cn1ncc2c(=O)oc3ccccc3c21)Nc1nc2ccccc2s1`, the viability was 113% in assay [1]; 113% (inactive) in assay [3]; 97.2% (inactive) in assay [4]; 102% (inactive) in assay [5]; 94.9% in assay [6] (setting [9]); 102% in assay [6] (setting [10]). The Her2 level in assay [2] is 102% (inactive). Besides, the differential viability (reversal) in assay [6] (H69AR cells + 2 uM doxorubicin) was 7.33% (inactive). Also, the inhibition in assay [7] is -8.08% (inactive); in assay [8], -3.65% (inactive).

Turning to `Oc1ccc(C=Nc2cccc3ncccc23)c(O)c1`, the viability in assay [1] was 103%; in assay [3], 103% (inactive); in assay [4] it was 80% (inactive); in assay [5] it was 84.9% (inactive); in assay [6] (setting [9]), 88.3%; in assay [6] (setting [10]), 84.9%. Besides, the Her2 level in assay [2] was 84.5% (inactive). Also, the differential viability (reversal) in assay [6] (H69AR cells + 2 uM doxorubicin) was -3.45% (inactive). Besides, the inhibition is -2.93% (inactive) in assay [7] and 0.81% (inactive) in assay [8].

The values above are taken from PubChem BioAssay.
